Results as given in ChEMBL document CHEMBL4184121, “Semisynthesis, cytotoxicity, antimalarial evaluation and structure-activity relationship of two series of triterpene derivatives” (Bioorg Med Chem Lett, 2018).
Active and inactive are the calls of the source. No cut-off for these calls is given here.

Legend:
Plasmodium falciparum [1] = test: Antiplasmodial activity against chloroquine-sensitive Plasmodium falciparum 3D7; assay type: functional, organism-based
Plasmodium falciparum [2] = test: Antiplasmodial activity against synchronous culture of chloroquine-resistant Plasmodium falciparum W2 ring stage parasite infected in human erythrocytes assessed as parasite cell death at 100 uM up to 72 hrs by Wright's eosin methylene blue staining based microscopic analysis; assay type: functional, organism-based
In short: (§1)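 Stage-specificity test on W2 parasites in human erythrocytes, started at 2% parasitaemia. Parasites cultured at 2% hematocrit in complete medium at 37 °C.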

Plasmodium falciparum [3] = test: Antiplasmodial activity against synchronous culture of chloroquine-resistant Plasmodium falciparum W2 ring stage parasite infected in human erythrocytes assessed as reduction in parasitaemia at 100 uM after 24 to 72 hrs by Wright's eosin methylene blue staining based microscopic analysis; assay type: functional, organism-based; in short: as §1
Plasmodium falciparum [4] = test: Antiplasmodial activity against synchronous culture of chloroquine-resistant Plasmodium falciparum W2 ring stage parasite infected in human erythrocytes assessed as delayed appearance of trophozoites at 100 uM after 24 to 72 hrs by Wright's eosin methylene blue staining based microscopic analysis; assay type: functional, organism-based; in short: as §1
[5] = Cytotoxicity against African green monkey Vero cells after 72 hrs by MTT assay; assay type: cell-based; details: chlorocebus sabaeus
In short: (§2)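 VERO (ATCC CCL-81) and HepG2 (ATCC HB-8065) cells were exposed for 24, 48 or 72 h to an […] dilution series from 400 to 1.56 μM. CC50 was taken from the concentration–response curve. Triplicates, with at least three independent cultures (n = 3).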

Plasmodium falciparum [6] = test: Antiplasmodial activity against Plasmodium falciparum assessed as combination index in presence of artemisinin; assay type: functional
In short: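 Chloroquine-resistant P. falciparum W2 was grown in fresh human O+ erythrocytes at 2% hematocrit in complete medium at 37 °C. Artemisinin was co-tested with the triterpene using the one-point Chou–Talalay method, at a minimum of one combination ratio. CI is the sum of the two FICs: ≤1 synergy, 1–2 additivity, >2 antagonism. Triplicates, n = 3 independent cultures.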

[7] = Cytotoxicity against human HepG2 cells after 72 hrs by MTT assay; assay type: cell-based; in short: as §2
Subtilisin Carlsberg = target: T1, Subtilisin Carlsberg (Bacillus licheniformis, UniProt P00780); test: Inhibition of Bacillus licheniformis subtilisin A by green-fluorescent BODIPY FL dye based fluorescence assay
T1 sequence (P00780 whole entry): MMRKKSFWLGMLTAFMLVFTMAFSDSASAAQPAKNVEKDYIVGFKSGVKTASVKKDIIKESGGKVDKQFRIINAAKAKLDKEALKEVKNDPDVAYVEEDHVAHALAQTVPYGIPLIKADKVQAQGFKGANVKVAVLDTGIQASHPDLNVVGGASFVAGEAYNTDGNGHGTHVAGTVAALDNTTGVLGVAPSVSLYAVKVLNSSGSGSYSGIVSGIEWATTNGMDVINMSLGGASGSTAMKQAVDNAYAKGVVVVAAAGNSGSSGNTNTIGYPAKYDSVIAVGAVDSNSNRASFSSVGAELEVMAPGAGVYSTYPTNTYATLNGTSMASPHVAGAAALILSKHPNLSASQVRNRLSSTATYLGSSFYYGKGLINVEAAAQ
In short: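 Purified B. licheniformis subtilisin A tested with a commercial fluorescent peptidase/protease kit, following the kit protocol. Test compound ranged from 5 to 0.01 mM. Fluorescence plotted against log inhibitor concentration.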

Plasmodium falciparum [8] = test: Antiplasmodial activity against Plasmodium falciparum assessed as potentiation of artemisinin-induced antimalarial activity by measuring dose reduction index relative to artemisinin alone; assay type: functional
Plasmodium falciparum [9] = test: Antiplasmodial activity against synchronous culture of chloroquine-resistant Plasmodium falciparum W2 ring stage parasite infected in human erythrocytes assessed as accumulation of ring forms at 100 uM after 24 to 72 hrs by Wright's eosin methylene blue staining based microscopic analysis; assay type: functional, organism-based; in short: as §1
Plasmodium falciparum [10] = test: Antiplasmodial activity against chloroquine-resistant Plasmodium falciparum W2 infected in human erythrocytes; assay type: functional, organism-based
In short: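 P. falciparum W2 grown in fresh human O+ erythrocytes at 2% hematocrit in complete medium, 37 °C. Compounds tested over a 100–3.12 µM dilution series. IC50 estimated from the dose-response curve relative to drug-free control wells (100% parasite viability). Artemisinin run in parallel as control. Triplicates, at least three independent cultures (n = 3).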

[11] = Selectivity index, ratio of CC50 for human HepG2 cells to IC50 for chloroquine-resistant Plasmodium falciparum W2; assay type: toxicity; details: read-out: Ratio CC50/IC50
In short: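 SI = HepG2 CC50 / W2 IC50. CC50 came from HepG2 growth inhibition over a 400–1.56 µM dilution series, read at 24, 48 and 72 h. IC50 came from the W2 erythrocyte assay (100–3.12 µM range). Triplicates, at least three independent cultures.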

[12] = Resistance index, ratio of IC50 for chloroquine-resistant Plasmodium falciparum W2 infected in human erythrocytes to IC50 for chloroquine-sensitive Plasmodium falciparum 3D7; assay type: functional

C=C(C)[C@@H]1CC[C@]2(C(=O)O)CC[C@]3(C)[C@H](CC[C@@H]4[C@@]5(C)CC[C@H](OC(=O)CCC)C(C)(C)[C@@H]5CC[C@]43C)[C@@H]12
IC50 (Plasmodium falciparum [1]): 5 µM | Activity (Plasmodium falciparum [2]): Active | Activity (Plasmodium falciparum [3]): Active | Activity (Plasmodium falciparum [4]): Active | CC50 at 72 h [5]: > 400 µM | CI (Plasmodium falciparum [6]): 1.34 | CC50 at 72 h [7]: > 400 µM | IC50 (Subtilisin Carlsberg): 93 µM | Activity_index (Plasmodium falciparum [8]): 4 | Activity (Plasmodium falciparum [9]): Active | IC50 (Plasmodium falciparum [10]): 3.4 µM | selectivity ratio [11]: > 117 | Ratio IC50 [12]: 0.68
